Columns and labels:
U2OS cells = assay: Flow cytometry, early apoptosis, adriamycin; format: cell-based; conditions: adriamycin 1 μg ml−1, one day; control cells (control siRNA); n=4
Summary of the method: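 U2OS cells were transfected with PIMT or control siRNA. After 2 days they were treated with adriamycin, and apoptotic cells were scored by flow cytometry one day later. At least 10,000 cells were analysed per treatment. Significance was tested by Student's t-test.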

PIMT = assay: In vitro methylation assay with recombinant GST-PIMT; format: biochemical; conditions: GST-p53 1–82 methylated by GST-PIMT or His-PIMT, followed by NaOH; fluorography
p53 ubiquitination = assay: p53 ubiquitination; format: cell-based; conditions: U2OS or H1299 cells, MG132 40 μM
p53 = p53 protein level, immunoblot; format: cell-based; conditions: U2OS cells, PIMT siRNA/shRNA or ectopic PIMT expression
[1] = test system: p21 or Bax promoter luciferase; assay: Luciferase assay, p53-dependent transcription; format: cell-based; conditions: H1299 cells, p21-luc or Bax-luc; n=4
p53-HDM2 interaction = assay: p53-HDM2 co-immunoprecipitation; format: cell-based; conditions: U2OS cells (PIMT siRNA) or H1299 cells (HA-p53, Flag-PIMT)
Summary of the method: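 Supernatants were incubated overnight at 4 °C with FLAG-, HA- or p53-antibody agarose and washed twice. Eluates were boiled 5 min, run on 4–12% Bis–Tris gels and immunoblotted with HRP-conjugated primary antibodies using chemiluminescence.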

Molecule: COc1cccc2c1C(=O)c1c(O)c3c(c(O)c1C2=O)C[C@@](O)(C(=O)CO)C[C@@H]3O[C@H]1C[C@H](N)[C@H](O)[C@H](C)O1 [adriamycin]
- early apoptosis (U2OS cells): 19.5%

Molecule: p53 (amino acids 1–82): N terminus of p53 (amino acids 1–82)
- methylation after alkaline treatment (PIMT): removed upon alkaline treatment

Molecule: protein L-isoaspartyl methyltransferase [PIMT]
- ubiquitination of p53 (p53 ubiquitination): increased p53 ubiquitination
- p53 protein level (p53): decreased the p53 protein levels in a dose-dependent manner
- p53-dependent transcription [1]: inhibited the p53-dependent transcription of both reporter genes
- p53-HDM2 interaction (p53-HDM2 interaction): enhanced

Reference: article PMC3621463 (Nature Communications, 2012)
